Calls of active or inactive are those of the source.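 The calls were made as follows, unless noted: active = viability at or below 30% in both replicate assays; inconclusive = viability at or below 30% in just one of the two assays; inactive = the rest.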

These results are taken from PubChem BioAssay.

Experiment [1] can be described thus: Her2 expression decrease, cell viability multiplex – SKBR3 breast tumor cells, AlphaScreen, ATP viability, primary screen (AID 461;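 active = Her2 level under about 52% in both replicate screens, with viability over 70% of control, limit read from the data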;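 as to Her2 level: lower value means less Her2 protein in the cells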;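 as to viability: percent of carrier control wells set as 100% viability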). As to conditions: SKBR3 Her2 protein level, 18-24 h, measured here: SKBR3 viability, ATP luminescence, at 10 µM. (In general: In Alpha technology, singlet oxygen from a donor bead excites a nearby acceptor bead.)
Experiment [2] has as its target Receptor tyrosine-protein kinase erbB-2 (Homo sapiens) (UniProt P04626). Described as above. To be noted: 18-24 h, at 10 µM, stronger effect = lower value.
Experiment [3] is described as follows: reduced viability of SK-BR-3 breast cancer cells – cell-based, 24 h, human, pilot screen (AID 572;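 active = viability at or below 10% of carrier control in both of two separate runs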;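 also: compound exposure lasted between 18 and 24 h rather than exactly 24 h; 100% = carrier-treated control wells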). As to conditions: SK-BR-3 viability, CellTiter-Glo luminescence, at 10 µM, stronger effect = lower value. (Cellular ATP, detected with luciferase, serves as a proxy for viable cell number.)
Experiment [4] is described as follows: HUVEC growth inhibition – cell-based, human, primary screen (AID 575).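 Also: 100% = median of untreated cell wells with 0.1% DMSO on each plate.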 As to conditions: HUVEC proliferation, CellTiter-Glo luminescence, 72 h; at 10 µM; stronger effect = lower value. An outline of the steps:
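Assay system: primary human umbilical vein endothelial cells / Buffer or medium: endothelial basal medium with 2% FBS plus growth supplements / Compound dosing: one dose, 10 µM final, 0.1% DMSO / Timing: 72 h treatment at 37 °C / Signal: CTG luminescence / Benchmarks: 32 DMSO-only cell-control wells (high), 32 MePR drug-control wells (low) per plate / Plate: collagen-coated 384-well format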

Experiment [5] can be described thus: H69AR cell proliferation blockers – human, duplicate replicates, primary screen (AID 580;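 active = viability at or under a set limit in both replicates, limit being median viability minus 3 SD, cut at about 48% in these data, passing the limit was not always enough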;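 also: 100% = mean luminescence of untreated wells and 0% = no signal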). As to conditions: H69AR lung tumor cells viability, ATP luminescence, 72 h; at 10 µM; stronger effect = lower value.
Experiment [6] in a line: MRP1 drug-resistance reversers in H69AR cells – cell-based, doxorubicin co-treatment, pilot screen (AID 601;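 active = viability loss from added drug above about 55%, and viability with drug at most 40%, in both replicates, limit read from the data, passing the limit was not always enough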). As to conditions: CellTiter-Glo, 72 h, at 10 µM; for differential viability (reversal): stronger effect = higher value.
Experiment [7] is described as follows: yeast transport mutant growth inhibition pilot in 384-well plates, post-Golgi transport modulator project (AID 636; in the data active = inhibition above about 31%). To be noted: absorbance 615 nm, about 18 h, stronger effect = higher value.
The nature of experiment [8]: growth suppression of yeast trafficking mutant, preliminary HTS, modulators of trafficking downstream of Golgi apparatus project, 1536-format plate, OD 615 nm (AID 637; in the data active = inhibition above about 30%). As to conditions: yeast transport mutant growth, absorbance 615 nm, 18 h; stronger effect = higher value.
Where [9] appears, read: H69AR cells + 2 uM doxorubicin, measured here: viability with 2 uM doxorubicin, stronger effect = lower value.
Setting [10] is: H69AR cells, compound alone cytotoxicity.

Sequence of Receptor tyrosine-protein kinase erbB-2 (Homo sapiens) (P04626 whole entry, looked up): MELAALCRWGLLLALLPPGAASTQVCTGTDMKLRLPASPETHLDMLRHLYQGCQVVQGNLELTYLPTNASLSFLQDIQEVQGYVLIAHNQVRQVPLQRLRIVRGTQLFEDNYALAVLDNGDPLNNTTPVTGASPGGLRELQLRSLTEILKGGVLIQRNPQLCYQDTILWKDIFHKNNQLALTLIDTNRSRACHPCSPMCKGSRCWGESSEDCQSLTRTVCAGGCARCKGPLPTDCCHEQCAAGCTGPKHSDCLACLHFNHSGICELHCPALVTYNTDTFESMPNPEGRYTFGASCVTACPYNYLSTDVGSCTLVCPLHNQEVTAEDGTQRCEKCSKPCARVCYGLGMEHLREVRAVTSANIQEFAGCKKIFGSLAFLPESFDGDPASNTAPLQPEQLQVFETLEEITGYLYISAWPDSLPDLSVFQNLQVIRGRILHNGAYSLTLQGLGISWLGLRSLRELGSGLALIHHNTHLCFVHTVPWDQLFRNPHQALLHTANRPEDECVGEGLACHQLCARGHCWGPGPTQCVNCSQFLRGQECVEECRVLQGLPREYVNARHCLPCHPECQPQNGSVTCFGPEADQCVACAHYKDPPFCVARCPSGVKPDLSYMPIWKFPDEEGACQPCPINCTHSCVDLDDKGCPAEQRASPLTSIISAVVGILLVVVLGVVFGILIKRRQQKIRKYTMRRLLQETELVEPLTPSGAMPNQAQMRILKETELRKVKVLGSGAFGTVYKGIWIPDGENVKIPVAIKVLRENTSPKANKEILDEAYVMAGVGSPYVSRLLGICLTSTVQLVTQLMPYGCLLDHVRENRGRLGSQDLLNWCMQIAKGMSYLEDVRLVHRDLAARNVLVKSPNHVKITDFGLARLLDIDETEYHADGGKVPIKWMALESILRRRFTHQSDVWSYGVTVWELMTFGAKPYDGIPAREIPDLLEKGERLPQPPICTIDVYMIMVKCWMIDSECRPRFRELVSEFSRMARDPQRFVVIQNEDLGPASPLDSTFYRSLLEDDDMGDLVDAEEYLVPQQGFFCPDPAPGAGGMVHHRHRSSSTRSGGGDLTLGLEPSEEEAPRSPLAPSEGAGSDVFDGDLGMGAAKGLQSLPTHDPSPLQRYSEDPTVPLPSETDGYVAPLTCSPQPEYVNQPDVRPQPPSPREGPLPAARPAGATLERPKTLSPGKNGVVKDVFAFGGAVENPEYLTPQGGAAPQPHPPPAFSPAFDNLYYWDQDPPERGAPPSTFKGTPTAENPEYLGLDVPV

Regarding `Nc1nonc1NC(=O)CSc1nc2ccccc2s1`, the viability is 86% in experiment [1]; 86% (inactive) in experiment [3]; 91.2% (inactive) in experiment [4]; 90.8% (inactive) in experiment [5]; 86.7% in experiment [6] (setting [9]); 90.8% in experiment [6] (setting [10]). Also, in experiment [2], the Her2 level is 110% (inactive). Also, in experiment [6] (H69AR cells + 2 uM doxorubicin), the differential viability (reversal) was 4.11% (inactive). In addition, the inhibition in experiment [7] is 6.18% (inactive); in experiment [8] it was -8% (inactive).

For the compound `COCCCN1C(=O)C(O)=C(C(=O)c2ccco2)C1c1ccc(Br)cc1` (stereo not given), the viability is 102% in experiment [1]; 102% (inactive) in experiment [3]; 99.5% (inactive) in experiment [4]; 97.6% (inactive) in experiment [5]; 87.4% in experiment [6] (setting [9]); 97.6% in experiment [6] (setting [10]). In addition, the Her2 level in experiment [2] was 89.5% (inactive). In addition, in experiment [6] (H69AR cells + 2 uM doxorubicin), the differential viability (reversal) is 10.2% (inactive). Further, the inhibition in experiment [7] is -6.13% (inactive); in experiment [8], 0.81% (inactive).

On to `Cn1c2ccccc2c2c(C(=O)NCCCN3CCCC3=O)cn(C3CCCCC3)c(=O)c21`, for which the viability was 86% in experiment [1]; 86% (inactive) in experiment [3]; 95.9% (inactive) in experiment [4]; 83.7% (inactive) in experiment [5]; 80.7% in experiment [6] (setting [9]); 83.7% in experiment [6] (setting [10]). For the same compound, the Her2 level in experiment [2] is 88.5% (inactive). For the same compound, the differential viability (reversal) in experiment [6] (H69AR cells + 2 uM doxorubicin) was 3.06% (inactive). The inhibition in experiment [7] is -4.53% (inactive); in experiment [8] it was -0.49% (inactive).

As to `COc1ccc(-n2ccnc2SCC(=O)NCc2ccc3c(c2)OCO3)cc1`, the viability in experiment [1] was 128%; in experiment [3], 128% (inactive); in experiment [4] it was 95.3% (inactive); in experiment [5], 87.2% (inactive); in experiment [6] (setting [9]), 92.6%; in experiment [6] (setting [10]), 87.2%. Besides, the Her2 level in experiment [2] is 89.5% (inactive). The differential viability (reversal) in experiment [6] (H69AR cells + 2 uM doxorubicin) was -5.35% (inactive). Further, the figures for the inhibition in experiment [7] and in experiment [8] were -2.73% (inactive) and -1.9% (inactive), respectively.

Regarding `COc1ccccc1OCc1ccc(C(=O)OCC2CCCO2)o1` (stereo not given), the viability in experiment [1] is 97.5%; in experiment [3], 97.5% (inactive); in experiment [4] it was 106% (inactive); in experiment [5], 100% (inactive); in experiment [6] (setting [9]), 99.8%; in experiment [6] (setting [10]) it was 100%. Also, in experiment [2], the Her2 level is 112% (inactive). Moreover, the differential viability (reversal) in experiment [6] (H69AR cells + 2 uM doxorubicin) is 0.33% (inactive). For the same compound, the inhibition was -5.39% (inactive) in experiment [7] and -3.27% (inactive) in experiment [8].

On to `CC(C)(C)n1nnnc1CN1CCN(C2CCCC2)CC1`, for which the viability is 84% in experiment [1]; 84% (inactive) in experiment [3]; 101% (inactive) in experiment [4]; 104% (inactive) in experiment [5]; 101% in experiment [6] (setting [9]); 104% in experiment [6] (setting [10]). The Her2 level in experiment [2] was 84% (inactive). Further, the differential viability (reversal) in experiment [6] (H69AR cells + 2 uM doxorubicin) is 3.04% (inactive). Moreover, the figures for the inhibition in experiment [7] and in experiment [8] were -7.7% (inactive) and -2.3% (inactive), respectively.

Consider `CCN1CCN(CCCNC(=O)c2cn(CCOC)c(=O)c3c2c2ccccc2n3C)CC1`, for which the viability in experiment [1] is 121%; in experiment [3] it was 121% (inactive); in experiment [4], 96.4% (inactive); in experiment [5], 97.2% (inactive); in experiment [6] (setting [9]) it was 90.3%; in experiment [6] (setting [10]), 97.2%. Further, the Her2 level in experiment [2] was 122% (inactive). In addition, the differential viability (reversal) in experiment [6] (H69AR cells + 2 uM doxorubicin) is 6.88% (inactive). For the same compound, the results for the inhibition in experiment [7] and in experiment [8] were -2.11% (inactive) and -3.82% (inactive), respectively.

In the case of `Cc1ccc(-c2ccc(=O)n(CCC(=O)NCc3ccccn3)n2)cc1`, the viability in experiment [1] is 94.5%; in experiment [3] it was 94.5% (inactive); in experiment [4], 89.3% (inactive); in experiment [5] it was 84.3% (inactive); in experiment [6] (setting [9]) it was 86.2%; in experiment [6] (setting [10]) it was 84.3%. For the same compound, the Her2 level in experiment [2] was 84% (inactive). In experiment [6] (H69AR cells + 2 uM doxorubicin), the differential viability (reversal) was -1.96% (inactive). In addition, the results for the inhibition in experiment [7] and in experiment [8] were -3.95% (inactive) and 0.81% (inactive), respectively.

Turning to `O=C1CN(Cc2ccccc2)C(=NCc2ccco2)S1`, the viability was 97% in experiment [1]; 97% (inactive) in experiment [3]; 97.7% (inactive) in experiment [4]; 86.7% (inactive) in experiment [5]; 81.8% in experiment [6] (setting [9]); 86.7% in experiment [6] (setting [10]). For the same compound, the Her2 level in experiment [2] is 74% (inactive). The differential viability (reversal) in experiment [6] (H69AR cells + 2 uM doxorubicin) is 4.9% (inactive). Moreover, the inhibition in experiment [7] was -6.49% (inactive); in experiment [8] it was 2.95% (inactive).

Regarding `Cc1cc(OCC(=O)N2CCCC2)cc(C)c1Cl`, the viability in experiment [1] is 102%; in experiment [3] it was 102% (inactive); in experiment [4], 101% (inactive); in experiment [5], 89.6% (inactive); in experiment [6] (setting [9]), 73.5%; in experiment [6] (setting [10]), 89.6%. Further, the Her2 level in experiment [2] is 96% (inactive). The differential viability (reversal) in experiment [6] (H69AR cells + 2 uM doxorubicin) is 16.1% (inactive). Also, the inhibition in experiment [7] is -6.8% (inactive); in experiment [8] it was -0.33% (inactive).

As for `CCCN(Cc1cc2ccc(C)cc2[nH]c1=O)C(=O)c1cccnc1`, the viability in experiment [1] is 87%; in experiment [3], 87% (inactive); in experiment [4], 89.3% (inactive); in experiment [5], 87.4% (inactive); in experiment [6] (setting [9]) it was 89.7%; in experiment [6] (setting [10]), 87.4%. Moreover, the Her2 level in experiment [2] is 93% (inactive). In experiment [6] (H69AR cells + 2 uM doxorubicin), the differential viability (reversal) was -2.29% (inactive). In addition, the results for the inhibition in experiment [7] and in experiment [8] were 0% (inactive) and -3.28% (inactive), respectively.

Consider `COC(=O)C1C(=O)c2c([nH]c(C(=O)OCCOC(C)C)c2C)CC1C` (stereo not given), for which the viability in experiment [1] is 100%; in experiment [3], 100% (inactive); in experiment [4] it was 97.8% (inactive); in experiment [5], 99.5% (inactive); in experiment [6] (setting [9]), 91.6%; in experiment [6] (setting [10]), 99.5%. In experiment [2], the Her2 level is 111% (inactive). In addition, the differential viability (reversal) in experiment [6] (H69AR cells + 2 uM doxorubicin) was 7.92% (inactive). Also, the inhibition in experiment [7] is -2.11% (inactive); in experiment [8], -11.5% (inactive).

For the compound `CCN(CC)CCCC1(CN)OCCc2ccccc21` (stereo not given), the viability in experiment [1] was 98.5%; in experiment [3] it was 98.5% (inactive); in experiment [4], 93.3% (inactive); in experiment [5], 83.8% (inactive); in experiment [6] (setting [9]), 103%; in experiment [6] (setting [10]), 83.8%. Besides, the Her2 level in experiment [2] was 88.5% (inactive). Besides, the differential viability (reversal) in experiment [6] (H69AR cells + 2 uM doxorubicin) is -18.9% (inactive). Further, the inhibition in experiment [7] was -0.39% (inactive); in experiment [8], 23.8% (inactive).

On to `Cc1nn(S(=O)(=O)N2CCCCC2)c(C)c1Br`, for which the viability was 95% in experiment [1]; 95% (inactive) in experiment [3]; 96.2% (inactive) in experiment [4]; 102% (inactive) in experiment [5]; 97.1% in experiment [6] (setting [9]); 102% in experiment [6] (setting [10]). The Her2 level in experiment [2] is 130% (inactive). Besides, in experiment [6] (H69AR cells + 2 uM doxorubicin), the differential viability (reversal) is 5.13% (inactive). Besides, the inhibition was -1.41% (inactive) in experiment [7] and -6.17% (inactive) in experiment [8].

`COc1ccc(Br)cc1CNC(=O)CCc1nc(-c2ccc(C)cc2)no1`: the viability in experiment [1] is 101%; in experiment [3] it was 101% (inactive); in experiment [4], 87.4% (inactive); in experiment [5] it was 94.2% (inactive); in experiment [6] (setting [9]), 82.7%; in experiment [6] (setting [10]), 94.2%. Also, the Her2 level in experiment [2] was 77.5% (inactive). In addition, the differential viability (reversal) in experiment [6] (H69AR cells + 2 uM doxorubicin) was 11.5% (inactive). Moreover, the inhibition in experiment [7] was -4.34% (inactive); in experiment [8], -4.67% (inactive).

With `COc1ccc(CC(NC(C)=O)C(=O)NC2CCN(C(=O)Nc3ccc(C#N)cc3)CC2)cc1OC` (stereo not given), the viability in experiment [1] was 93%; in experiment [3], 93% (inactive); in experiment [4], 117% (inactive); in experiment [5], 94.2% (inactive); in experiment [6] (setting [9]), 97.3%; in experiment [6] (setting [10]), 94.2%. Besides, in experiment [2], the Her2 level is 91.5% (inactive). Moreover, the differential viability (reversal) in experiment [6] (H69AR cells + 2 uM doxorubicin) is -3.13% (inactive). Moreover, the figures for the inhibition in experiment [7] and in experiment [8] were -4.13% (inactive) and 2.79% (inactive), respectively.

The term viability denotes a read-out of living cells in per cent, often relative to untreated cells. As usually defined, the inhibition is the relative decrease from the control value, in per cent.
